In ChEMBL document CHEMBL4017489, “Design, Synthesis, and Evaluation of New Selective NM23-H2 Binders as c-MYC Transcription Inhibitors via Disruption of the NM23-H2/G-Quadruplex Interaction” (J Med Chem, 2017):
The source made the active and inactive calls. The calls are words filed in the database; no cut-off is given here.

Legend:
[1] = Antiproliferative activity against mouse primary mesangial cells at 4 uM up to 100 hrs by real-time cellular activity assay; assay type: cell-based; conditions: primary mesangial cell
Method in brief: (§1)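 Impedance-based real-time cell analysis at 37 °C, 5% CO2: 100 μL of 20 000 cells/mL added over medium background, settled 20 min, dosed after 24 h; read every 2 min for 2 h, then every 15 min to end; three repeats.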

Mus musculus = assay: Toxicity in BALB/C nude mouse xenografted with human SiHa cells at 2.5 to 5 mg/kg, ip administered daily after 3 weeks; assay type: organism-based; conditions: in vivo, 504 h
Method in brief: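 SiHa cells implanted in the right armpit of BALB/c nu/nu mice. At approximately 50 mm3, mice randomized (n = 8/group) to vehicle, compound 2.5 or 5.0 mg/kg, or doxorubicin 1.0 mg/kg, given ip daily for 3 weeks. Body weight and signs of pain, distress or discomfort monitored; tumors excised and weighed. Data given as mean ± SEM, t test against vehicle.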

[2] = Antiproliferative activity against mouse primary mesangial cells at 0.5 to 2 uM up to 100 hrs by real-time cellular activity assay; assay type: cell-based; conditions: primary mesangial cell; method in brief: as §1
[3] = biological target: Nucleoside diphosphate kinase B (Homo sapiens, UniProt P22392, H118F); assay: Binding affinity to NM23-H2 H118F mutant (unknown origin) by SPR analysis
Nucleoside diphosphate kinase B (Homo sapiens, UniProt P22392, H118F), sequence (P22392 whole entry H118F): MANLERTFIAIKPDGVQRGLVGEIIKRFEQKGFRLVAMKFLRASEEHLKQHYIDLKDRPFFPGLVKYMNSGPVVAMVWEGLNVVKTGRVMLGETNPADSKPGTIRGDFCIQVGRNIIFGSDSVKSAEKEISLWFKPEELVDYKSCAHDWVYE

[4] = Binding affinity to Htg21 telomeric G-quadruplex DNA (unknown origin) at 40 uM after 30 mins by SPR analysis
SiHa [5] = assay: Induction of apoptosis in human SiHa cells assessed as necrotic cells at 2 uM after 48 hrs by Annexin V-FITC/propidium iodide based flow cytometric analysis (reference value: 0.3%); assay type: functional
SiHa [6] = assay: Cell cycle arrest in human SiHa cells assessed as accumulation at sub-G1 phase at 2 uM after 36 hrs by propidium iodide staining based flow cytometry relative to control; assay type: functional
Method in brief: (§2)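 SiHa cells (2.0 × 10^5 per well) plated 24 h, then exposed to 2 μM compound or left untreated for 3, 6, 9, 12, 24, 36 or 48 h. Cells washed in PBS, fixed overnight in ice-cold 70% ethanol, treated with 20 μg/mL RNase A for 30 min at 37 °C, stained with PI, and read by flow cytometry at 488 nm. Phase percentages compared with untreated control; at least three experiments.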

SiHa [7] = assay: Cell cycle arrest in human SiHa cells assessed as accumulation at sub-G1 phase at 2 uM after 48 hrs by propidium iodide staining based flow cytometry relative to control; assay type: functional; method in brief: as §2
[8] = biological target: T1, Nucleoside diphosphate kinase B (Homo sapiens, UniProt P22392, D54A); assay: Binding affinity to NM23-H2 D54A mutant (unknown origin) by SPR analysis
T1 sequence (P22392 whole entry D54A): as the sequence (P22392 whole entry H118F) above, with D54A, F118H counted along it

[9] = biological target: T2, Nucleoside diphosphate kinase B (Homo sapiens, UniProt P22392); assay: Binding affinity to NM23-H2 in human SiHa cells assessed as decrease in NM23-H2 to c-myc G-quadruplex DNA interaction after 9 hrs by Chromatin immunoprecipitation assay; assay type: cell-based
T2 sequence (P22392 whole entry, the tested form may be a part): as the sequence (P22392 whole entry H118F) above, with F118H counted along it
Method in brief: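 SiHa cells treated 9 h; chromatin immunoprecipitated overnight at 4 °C with anti-NM23-H2 (3 μg), rabbit IgG control; c-MYC promoter fragment PCR-amplified, gel bands normalized to input, untreated set 100%; three repeats.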

[10] = biological target: T2, Nucleoside diphosphate kinase B; assay: Binding affinity to NM23-H2 (unknown origin) assessed as reduction in protein interaction with Pu22 c-myc G-quadruplex DNA after 1 hr by EMSA
SiHa [11] = assay: Antiproliferative activity against human SiHa cells after 48 hrs by MTT assay; assay type: functional, cell-based
SiHa [12] = assay: Cell cycle arrest in human SiHa cells assessed as accumulation at G2/M phase at 2 uM after 3 hrs by propidium iodide staining based flow cytometry (reference value: 39%); assay type: functional
Method in brief: (§3)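 SiHa cells plated 24 h, treated at 2 μM for 3–48 h; fixed in ice-cold 70% ethanol overnight, RNase A 20 μg/mL 37 °C 30 min, PI-stained, flow cytometry at 488 nm; phase percentages quantified; at least three experiments.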

SiHa [13] = assay: Anticlonogenic activity against human SiHa cells up to 0.5 uM after 14 days by crystal violet staining based assay; assay type: functional, cell-based
Method in brief: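 Colony formation: SiHa cells and primary cultured mouse mesangial cells exposed to 0.5, 0.25, 0.125, 0.0625 and 0.03125 μM for 14 days, DMSO as negative control; three repeats.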

[14] = biological target: T1, Nucleoside diphosphate kinase B; assay: Binding affinity to N-terminal NT-647-NHS labeled NM23-H2 D54A mutant (unknown origin) after 30 mins by MST analysis
[15] = Binding affinity to 5'-FAM/3'-TAMRA labeled Pu22 c-myc G-quadruplex DNA (unknown origin) assessed as increase in melting temperature at 1 uM by FRET assay
[16] = biological target: T2, Nucleoside diphosphate kinase B; assay: Binding affinity to NM23-H2 in human SiHa cells assessed as disruption of protein interaction with c-myc G-quadruplex DNA by measuring decrease in c-MYC protein expresson at 1 to 2 uM after 48 hrs by Western blot analysis; assay type: cell-based
Method in brief: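 SiHa cells treated 48 h; lysates (30 μg) on 10% SDS-PAGE, nitrocellulose, anti-c-MYC overnight at 4 °C, HRP secondary, chemiluminescence; β-actin internal control; three repeats.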

SiHa [17] = assay: Cell cycle arrest in human SiHa cells assessed as accumulation at G0/G1 phase at 2 uM after 36 hrs by propidium iodide staining based flow cytometry (reference value: 48 %); assay type: functional; method in brief: as §3
SiHa [18] = assay: Cell cycle arrest in human SiHa cells assessed as accumulation at G0/G1 phase at 2 uM after 6 hrs by propidium iodide staining based flow cytometry (reference value: 48 %); assay type: functional; method in brief: as §3
SiHa [19] = assay: Cell cycle arrest in human SiHa cells assessed as accumulation at S phase at 2 uM after 24 hrs by propidium iodide staining based flow cytometry (reference value: 13 %); assay type: functional; method in brief: as §2
[20] = Binding affinity to N-terminal NT-647-NHS labeled NM23-H2 D121A mutant (unknown origin) after 30 mins by MST analysis; design: species or system Homo sapiens
SiHa [21] = assay: Cell cycle arrest in human SiHa cells assessed as accumulation at G2/M phase at 2 uM after 24 hrs by propidium iodide staining based flow cytometry (reference value: 39 %); assay type: functional; method in brief: as §3
SiHa [22] = assay: Antiproliferative activity against human SiHa cells harboring NM23-H2 siRNA up to 2 uM after 24 hrs by real-time cellular activity assay; assay type: functional, cell-based
Method in brief: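 SiHa cells precultured 24 h, transfected with 30 nM NM23-H2 siRNA for 6 h, dosed up to 2 μM 24 h after siRNA; growth followed by impedance-based real-time cell analysis.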

SiHa [23] = assay: Induction of apoptosis in human SiHa cells assessed as early apoptotic cells at 1 uM after 48 hrs by Annexin V-FITC/propidium iodide based flow cytometric analysis (reference value: 1.4 %); assay type: functional
SiHa [24] = assay: Down regulation of cyclin D1 expression in human SiHa cells at 0.5 to 2 uM after 24 to 48 hrs by Western blot analysis; assay type: functional, cell-based
Method in brief: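 SiHa cells (2.0 × 10^5) treated with compound at various concentrations for 24 or 48 h, then lysed at 4 °C. Protein measured by BCA; 30 μg run on 10% SDS-PAGE and transferred to nitrocellulose. Membranes blocked in 5% milk, probed with primary antibodies overnight at 4 °C, then HRP secondary for 2 h, and detected by chemiluminescence. Bands quantified by densitometry; at least three experiments.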

For `CN(C)CCCNc1cc2nc3n(c(=O)c2cc1F)CC/C3=C\c1ccc(OCc2ccccc2)cc1O`, the Activity [1] was “Toxic”, the Activity (Mus musculus) was “Non-Toxic” and the Activity [2] was “Non-Toxic”. For the same compound, the Kd [3] was 47 µM, the Activity [4] was “inactive” and the Activity (SiHa [5]) was 2.2%. The Activity (SiHa [6]) was 99%, the Activity (SiHa [7]) was 100% and the Kd [8] was 18.4 µM. The Activity [9] was “Dose-dependent effect”, the Activity [10] was “Dose-dependent effect” and the IC50 (SiHa [11]) was 1.78 µM. The Activity (SiHa [12]) was 38%, the Activity (SiHa [13]) was “Active” and the Kd [14] was 4.6 µM. The Activity [15] was “inactive”, the Activity [16] was “Active” and the Activity (SiHa [17]) was 1%. It also gave an Activity (SiHa [18]) of 62%, an Activity (SiHa [19]) of 6% and a Kd [20] of 94.1 µM. For the same compound, the Activity (SiHa [21]) was 8%, the Activity (SiHa [22]) was “inactive” and the Activity (SiHa [23]) was 80.7%. For the same compound, the Activity (SiHa [24]) was “Active”.
